# Laboratory results: ChEMBL document CHEMBL5046273, “Development of a Novel, Small-Molecule Brain-Penetrant Histone Deacetylase Inhibitor That Enhances Spatial Memory Formation in Mice” (J Med Chem, 2022)
# Activity calls are given as the source filed them. The rule behind the calls is not given here.
# Assays:
# DU-145 = assay: Cytotoxicity against human DU-145 cells assessed as reduction in cell viability at 0.00125 to 100 uM incubated for 48 hrs by MTT assay; format: functional, cell-based; details: dose 0.00125-100 µM
# Outline: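 DU145 cells in DMEM with 10% FBS were seeded at 14 000 cells/well and allowed to adhere for 24 h. Test agents were diluted from 10 mM DMSO stocks (100, 50, 25 µM; 10, 5, 1.25 nM) and applied in triplicate for 48 h at 37 °C, 5% CO2, with DMSO as vehicle. Read-out was 250 µg/mL MTT for 4 h, DMSO solubilization, and A570 with 690 nm reference. Values normalized to DMSO.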
# Histone deacetylase 2 [1] = biological target: T1, Histone deacetylase 2 (Homo sapiens, UniProt Q92769); assay: Inhibition of recombinant human full-length HDAC2 incubated for 10 mins by Glo-luminescence assay
# Outline: (§1)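 Compounds were serially diluted and incubated with enzyme for 10 min. HDAC-Glo I/II substrate/developer was then added, and luminescence read after 40 min at 23 °C. IC50 from four-parameter fits from two independent titrations, mean ± SD.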
# Histone deacetylase 2 [2] = biological target: T1, Histone deacetylase 2; assay: Inhibition of recombinant human full-length HDAC2 preincubated for 20 mins with DTT followed by enzyme addition and measured after 10 mins by Glo-luminescence assay; outline: as §1
# T1 sequence (Q92769 whole entry): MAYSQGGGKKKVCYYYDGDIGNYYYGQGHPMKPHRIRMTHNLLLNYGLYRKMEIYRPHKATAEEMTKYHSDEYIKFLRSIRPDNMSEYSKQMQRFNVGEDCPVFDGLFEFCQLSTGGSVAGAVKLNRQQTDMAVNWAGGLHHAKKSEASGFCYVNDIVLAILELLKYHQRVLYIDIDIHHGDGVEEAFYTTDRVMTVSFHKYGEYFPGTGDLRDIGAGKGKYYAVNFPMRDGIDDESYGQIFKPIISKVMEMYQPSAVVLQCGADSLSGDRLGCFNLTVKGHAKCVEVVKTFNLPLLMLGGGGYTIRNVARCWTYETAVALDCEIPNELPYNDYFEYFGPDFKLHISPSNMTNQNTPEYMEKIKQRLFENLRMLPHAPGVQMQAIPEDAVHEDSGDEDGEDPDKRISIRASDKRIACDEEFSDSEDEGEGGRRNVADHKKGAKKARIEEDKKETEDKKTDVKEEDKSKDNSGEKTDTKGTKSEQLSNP
SMILES,Activity (DU-145),IC50 (Histone deacetylase 2 [1]) [µM],IC50 (Histone deacetylase 2 [2]) [µM]
CC(C)(C)NC(=O)CC(O)/C=C/CCSSCC/C=C/C(O)CC(=O)NC(C)(C)C (stereo not given),inactive,> 100,18
CCCC[C@@H](NC(=O)CC(O)/C=C/CCSSCC/C=C/C(O)CC(=O)N[C@H](CCCC)C(=O)OC)C(=O)OC (stereo not given in full),,280,17
